Assay [1] concerns the target T1, Peptidoglycan D,D-transpeptidase MrdA (Escherichia coli K-12) (UniProt P0AD65).
T1 sequence (whole entry): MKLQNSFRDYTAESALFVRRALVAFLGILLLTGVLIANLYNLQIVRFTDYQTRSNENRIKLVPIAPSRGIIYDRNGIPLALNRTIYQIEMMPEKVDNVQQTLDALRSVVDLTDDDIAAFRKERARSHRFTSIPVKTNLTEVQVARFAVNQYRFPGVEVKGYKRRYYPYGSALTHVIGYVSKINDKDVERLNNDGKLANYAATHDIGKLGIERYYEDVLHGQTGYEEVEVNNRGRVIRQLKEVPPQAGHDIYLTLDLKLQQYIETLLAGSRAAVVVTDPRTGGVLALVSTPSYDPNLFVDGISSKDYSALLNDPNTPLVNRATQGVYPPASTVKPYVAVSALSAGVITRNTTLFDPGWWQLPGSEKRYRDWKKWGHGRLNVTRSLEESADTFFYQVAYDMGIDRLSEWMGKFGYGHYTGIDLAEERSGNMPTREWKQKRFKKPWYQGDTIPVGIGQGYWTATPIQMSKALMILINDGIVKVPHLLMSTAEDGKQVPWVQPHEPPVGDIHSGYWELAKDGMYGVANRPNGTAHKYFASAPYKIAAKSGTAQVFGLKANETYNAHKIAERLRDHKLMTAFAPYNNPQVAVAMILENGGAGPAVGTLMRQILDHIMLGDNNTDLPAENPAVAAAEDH
The assay is described as follows: Binding affinity to Escherichia coli K12 NusA-fused/His6-tagged PBP2 (57 to 615 residues) expressed in Escherichia coli BL21(DE3) assessed as melting temperature at protein to compound ratio of 1:10 measured after 30 mins using SYPRO orange dye by RT-PCR-based fluorescence assay (reference value: 47 +/- 0.5 degC). The essentials:
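Thermal unfolding was monitored with SYPRO Orange dye in a real-time PCR instrument, at a protein/ligand ratio of 1/10. Tm was taken at the inflexion point of the denaturation curve and reported ±0.5 °C.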

For assay [2], the target named is T2, Peptidoglycan D,D-transpeptidase MrdA (Escherichia coli K-12, UniProt P0AD65).
T2 sequence (P0AD65 whole entry): T1 sequence (whole entry)
Description: Inhibition of bocillin-FL binding to Escherichia coli K12 NusA-fused/His6-tagged PBP2 (57 to 615 residues) expressed in Escherichia coli BL21(DE3) preincubated for 30 mins followed by bocillin-FL addition by RT-fluorescence anisotropy method. A general note: Polarisation of emitted light reports the rotation of a fluorescent probe.

In assay [3] the target is T3, Penicillin-binding protein 1B (Escherichia coli K-12) (UniProt P02919).
T3 sequence (whole entry): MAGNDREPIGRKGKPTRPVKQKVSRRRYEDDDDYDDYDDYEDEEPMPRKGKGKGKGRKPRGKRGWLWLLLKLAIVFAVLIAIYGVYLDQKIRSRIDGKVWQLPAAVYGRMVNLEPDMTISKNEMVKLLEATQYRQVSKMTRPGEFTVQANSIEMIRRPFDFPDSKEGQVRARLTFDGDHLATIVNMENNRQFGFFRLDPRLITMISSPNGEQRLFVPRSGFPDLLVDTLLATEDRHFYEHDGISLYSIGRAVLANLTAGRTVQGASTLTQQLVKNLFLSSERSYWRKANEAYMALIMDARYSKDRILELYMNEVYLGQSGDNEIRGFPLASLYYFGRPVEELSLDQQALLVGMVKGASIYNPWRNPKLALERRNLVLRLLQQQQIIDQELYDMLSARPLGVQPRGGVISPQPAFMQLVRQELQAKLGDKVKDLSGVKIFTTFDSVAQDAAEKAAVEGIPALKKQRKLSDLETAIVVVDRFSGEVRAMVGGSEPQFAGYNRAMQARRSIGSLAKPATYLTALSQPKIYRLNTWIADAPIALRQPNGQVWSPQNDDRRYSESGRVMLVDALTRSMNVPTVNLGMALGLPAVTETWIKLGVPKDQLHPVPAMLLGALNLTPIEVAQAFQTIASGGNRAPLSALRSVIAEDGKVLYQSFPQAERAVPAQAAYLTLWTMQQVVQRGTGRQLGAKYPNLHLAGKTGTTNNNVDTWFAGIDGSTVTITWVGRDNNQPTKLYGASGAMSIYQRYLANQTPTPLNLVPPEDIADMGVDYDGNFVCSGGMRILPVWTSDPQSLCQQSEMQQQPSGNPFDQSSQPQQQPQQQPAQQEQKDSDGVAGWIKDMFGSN
Description: Inhibition of Escherichia coli PBP1b.

The subject of assay [4] is Escherichia coli. The assay is described as follows: Inhibition of Escherichia coli PBP3.
Assay [5] has as its system Escherichia coli. Description: Antibacterial activity against Escherichia coli clinical isolates measured after 16 to 20 hrs by broth microdilution method. The assay is classed as functional. The essentials:
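Broth microdilution MICs following CLSI M7-A7, run against genotyped carbapenem-resistant E. coli and P. aeruginosa strains.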

The target of assay [6] is T4, Penicillin-binding protein 1A (Escherichia coli K-12) (UniProt P02918).
T4 sequence (whole entry): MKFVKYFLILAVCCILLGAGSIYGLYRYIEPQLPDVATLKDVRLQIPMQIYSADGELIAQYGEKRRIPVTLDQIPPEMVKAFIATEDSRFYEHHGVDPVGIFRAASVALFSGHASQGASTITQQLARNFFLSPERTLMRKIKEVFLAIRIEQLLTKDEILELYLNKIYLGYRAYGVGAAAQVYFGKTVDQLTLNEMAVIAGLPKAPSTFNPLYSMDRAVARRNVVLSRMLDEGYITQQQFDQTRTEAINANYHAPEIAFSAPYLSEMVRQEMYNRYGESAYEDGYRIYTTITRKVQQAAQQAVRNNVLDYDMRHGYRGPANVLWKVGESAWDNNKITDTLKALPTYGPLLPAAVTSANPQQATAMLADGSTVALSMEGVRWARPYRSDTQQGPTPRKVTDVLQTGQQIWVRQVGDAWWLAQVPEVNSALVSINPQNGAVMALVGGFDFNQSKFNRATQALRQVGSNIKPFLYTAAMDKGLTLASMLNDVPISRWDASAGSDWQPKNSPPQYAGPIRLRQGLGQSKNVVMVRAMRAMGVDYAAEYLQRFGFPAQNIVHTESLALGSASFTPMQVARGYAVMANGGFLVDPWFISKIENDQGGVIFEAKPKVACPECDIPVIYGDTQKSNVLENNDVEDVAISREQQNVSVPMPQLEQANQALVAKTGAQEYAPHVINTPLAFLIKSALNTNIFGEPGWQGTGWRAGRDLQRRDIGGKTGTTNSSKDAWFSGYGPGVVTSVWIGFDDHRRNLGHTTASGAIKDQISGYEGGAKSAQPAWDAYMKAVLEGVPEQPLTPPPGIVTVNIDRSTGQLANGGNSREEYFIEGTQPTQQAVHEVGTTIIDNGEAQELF
Description: Inhibition of Escherichia coli PBP1a up to 200 uM.

For assay [7], the target named is T3, Penicillin-binding protein 1B (Escherichia coli K-12). The assay is described as follows: Inhibition of Escherichia coli PBP1b up to 200 uM.
The test system of assay [8] is Escherichia coli. Description: Inhibition of Escherichia coli PBP3 up to 200 uM.
The target in assay [9] is Penicillin-binding protein 1A (Pseudomonas aeruginosa PAO1) (UniProt Q07806). Description: Inhibition of Pseudomonas aeruginosa PBP1a up to 200 uM.
In assay [10] the test system is Bacteria. Description: Inhibition of bacterial beta-lactamase SHV-1.
Assay [11] relates to Bacteria. Description: Inhibition of bacterial OXA-48.

In brackets after ≈: the same amount, converted by molar mass. Activity calls are given as the source filed them. The rule behind the calls is not given here.

Data on one compound can be found in ChEMBL document CHEMBL4350960, “Structural Basis for E. coli Penicillin Binding Protein (PBP) 2 Inhibition, a Platform for Drug Design” (J Med Chem, 2019).

Chain of Penicillin-binding protein 1A (Pseudomonas aeruginosa PAO1) (Q07806 whole entry): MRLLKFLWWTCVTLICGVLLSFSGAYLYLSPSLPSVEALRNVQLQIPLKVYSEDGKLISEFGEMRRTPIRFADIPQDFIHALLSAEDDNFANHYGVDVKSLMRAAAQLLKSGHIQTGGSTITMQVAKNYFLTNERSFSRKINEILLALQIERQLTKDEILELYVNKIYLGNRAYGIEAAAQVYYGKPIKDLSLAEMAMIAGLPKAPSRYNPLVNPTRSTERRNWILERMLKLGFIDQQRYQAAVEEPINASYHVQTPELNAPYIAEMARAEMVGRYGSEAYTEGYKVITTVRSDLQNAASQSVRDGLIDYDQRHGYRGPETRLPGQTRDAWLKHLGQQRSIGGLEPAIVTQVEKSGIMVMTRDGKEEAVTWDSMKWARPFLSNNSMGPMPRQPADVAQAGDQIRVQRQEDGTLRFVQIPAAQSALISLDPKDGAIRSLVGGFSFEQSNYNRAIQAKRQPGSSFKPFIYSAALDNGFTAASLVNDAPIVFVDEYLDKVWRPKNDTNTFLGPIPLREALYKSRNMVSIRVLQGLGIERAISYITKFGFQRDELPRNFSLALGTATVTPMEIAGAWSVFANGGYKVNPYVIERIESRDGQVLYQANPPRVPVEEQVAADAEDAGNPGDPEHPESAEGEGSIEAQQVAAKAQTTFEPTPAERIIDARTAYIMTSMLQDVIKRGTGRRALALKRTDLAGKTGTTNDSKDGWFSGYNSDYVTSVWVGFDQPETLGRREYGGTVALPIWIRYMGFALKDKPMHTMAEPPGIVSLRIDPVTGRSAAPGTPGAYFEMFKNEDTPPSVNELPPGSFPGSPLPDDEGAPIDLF

One may read the IC50 as the concentration that inhibits the measured activity by half. A higher IC50 goes with weaker potency in that assay. As usually defined, the MIC50 is an inhibitory concentration at the 50% level, which refers to growth in some studies and to a panel of isolates in others. A high value points to lower susceptibility. In general, MIC90 refers to an inhibitory concentration at the 90% level, which refers to growth in some studies and to a panel of isolates in others. Regarding `NC[C@@H]1C=C(c2cnco2)[C@@H]2CN1C(=O)N2OS(=O)(=O)O` (relative stereo), the Tm in assay [1] was found to be 55.5 °C. For the same compound, the IC50 in assay [2] is 10 nM. Besides, the inhibition entry (in assay [3]; in the assay on Escherichia coli [4]; in [6]; in assay [7]; in the assay with Escherichia coli [8]; in assay [9]) was “inactive” in each case. The MIC50 in the assay with Escherichia coli [5] worked out at 0.031 µg/mL (≈ 0.098 µM). For the same compound, in the assay on Escherichia coli [5], the MIC90 was more than 32 µg/mL. Also, the inhibition result with Bacteria [10] and in the assay with Bacteria [11] was “Active” throughout.
